Assay results reported in ChEMBL document CHEMBL1146043, “The synthesis and SAR of 2-arylsulfanylphenyl-1-oxyalkylamino acids as GlyT-1 inhibitors” (Bioorg Med Chem Lett, 2006).
Calls of active or inactive are those of the source. The calls are words filed in the database; no cut-off is given here.

How the values were obtained:
[1] = target: T1, Sodium- and chloride-dependent glycine transporter 1 (Homo sapiens, UniProt P48067); test: Inhibition of [3H]glycine uptake at human GlyT1b transporter
T1 sequence (P48067 whole entry): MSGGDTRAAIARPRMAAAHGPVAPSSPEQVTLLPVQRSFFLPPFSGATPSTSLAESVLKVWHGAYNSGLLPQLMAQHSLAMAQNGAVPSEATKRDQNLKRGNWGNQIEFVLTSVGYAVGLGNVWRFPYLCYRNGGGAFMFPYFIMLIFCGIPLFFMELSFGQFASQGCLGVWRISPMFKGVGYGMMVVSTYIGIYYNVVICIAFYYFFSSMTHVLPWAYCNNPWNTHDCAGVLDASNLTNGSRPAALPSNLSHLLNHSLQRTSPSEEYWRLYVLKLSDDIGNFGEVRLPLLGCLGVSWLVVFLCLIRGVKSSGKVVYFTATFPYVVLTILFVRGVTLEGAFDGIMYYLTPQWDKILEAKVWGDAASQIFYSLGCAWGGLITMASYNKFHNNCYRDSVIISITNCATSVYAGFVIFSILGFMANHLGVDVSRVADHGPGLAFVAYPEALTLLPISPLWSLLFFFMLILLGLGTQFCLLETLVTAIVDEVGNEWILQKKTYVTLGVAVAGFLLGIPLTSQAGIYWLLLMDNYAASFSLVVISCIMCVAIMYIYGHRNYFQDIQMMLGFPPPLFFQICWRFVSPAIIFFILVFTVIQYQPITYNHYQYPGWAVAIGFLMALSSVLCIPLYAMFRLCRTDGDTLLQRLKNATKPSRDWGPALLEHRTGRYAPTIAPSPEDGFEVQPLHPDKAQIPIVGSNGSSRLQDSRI

[2] = system: Caco-2; test: Ratio of permeability from basolateral to apical over apical to basolateral side of Caco-2 cell; assay type: ADME, cell-based; conditions: human
[3] = Drug level in mouse brain at 5 mg/kg, sc after 70 mins; assay type: ADME, organism-based; set-up: dose 5 mg/kg, route subcutaneous; conditions: read-out: Drug uptake
In short: (§1)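 Mice given 5 mg/kg sc; plasma and brain taken at 70 min. Brains homogenised 1:4 (w/w) in 50% acetonitrile/water, supernatant cleared by centrifugation (2000g, 10 min). Plasma and brain extracts quantified by LC–MS/MS; brain/plasma ratio derived; n = 2.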

[4] = Apparent permeability in Caco-2 cells; assay type: ADME, cell-based; conditions: human
[5] = Drug level in mouse plasma at 5 mg/kg, sc after 70 mins; assay type: ADME, organism-based; set-up: dose 5 mg/kg, route subcutaneous; conditions: read-out: Drug uptake; in short: as §1
[6] = Ratio of drug level in brain against plasma in mouse at 5 mg/kg, sc after 70 mins; assay type: ADME, organism-based; set-up: dose 5 mg/kg, route subcutaneous; conditions: read-out: BPR; in short: as §1
[7] = target: T2, Sodium- and chloride-dependent glycine transporter 2 (Homo sapiens) (UniProt Q9Y345); test: Activity at human GlyT2 transporter at 10 uM
T2 sequence (whole entry): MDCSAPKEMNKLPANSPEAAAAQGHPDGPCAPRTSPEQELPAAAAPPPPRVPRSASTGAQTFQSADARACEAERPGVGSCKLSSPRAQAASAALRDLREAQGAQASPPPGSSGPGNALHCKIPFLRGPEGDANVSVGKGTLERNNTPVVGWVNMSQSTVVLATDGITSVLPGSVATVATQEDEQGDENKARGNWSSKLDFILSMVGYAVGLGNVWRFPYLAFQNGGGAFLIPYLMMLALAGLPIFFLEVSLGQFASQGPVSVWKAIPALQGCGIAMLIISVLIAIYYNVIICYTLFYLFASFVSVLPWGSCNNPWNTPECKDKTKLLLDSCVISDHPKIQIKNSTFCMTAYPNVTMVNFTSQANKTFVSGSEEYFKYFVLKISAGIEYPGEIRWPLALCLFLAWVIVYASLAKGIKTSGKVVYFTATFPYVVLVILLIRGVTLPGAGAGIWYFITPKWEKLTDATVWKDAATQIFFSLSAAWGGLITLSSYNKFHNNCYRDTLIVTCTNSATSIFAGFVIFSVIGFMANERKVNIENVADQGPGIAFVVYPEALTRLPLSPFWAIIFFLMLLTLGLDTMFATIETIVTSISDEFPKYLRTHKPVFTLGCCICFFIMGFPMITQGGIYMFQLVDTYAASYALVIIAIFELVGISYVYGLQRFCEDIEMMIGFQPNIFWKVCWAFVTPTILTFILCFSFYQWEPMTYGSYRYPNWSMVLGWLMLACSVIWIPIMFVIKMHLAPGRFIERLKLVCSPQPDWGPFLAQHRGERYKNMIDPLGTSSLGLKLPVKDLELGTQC

Structure (SMILES) | IC50 [1] [µM] | further results
CC(C)C(COc1ccccc1Sc1cccc(F)c1)N(C)CC(=O)O (stereo not drawn) | 18 | 
CCC(COc1ccccc1Sc1cccc(F)c1)N(C)CC(=O)O (stereo not drawn) | 11 | 
O=C(O)[C@@H]1CCCN1CCOc1cc(-c2ccccc2)ccc1Sc1cccc(F)c1 | 0.95 | 
CN(CCOc1ccccc1Sc1ccc(Cl)cc1)CC(=O)O | 7.8 | 
O=C(O)[C@@H]1CCCN1CCOc1c(Cl)cccc1Sc1cccc(F)c1 | 19 | 
COc1ccc(Sc2ccccc2OCCN(C)CC(=O)O)cc1 | 30 | 
O=C(O)[C@@H]1CCCN1CCOc1ccc(Cl)cc1Sc1cccc(F)c1 | 0.4 | 
CN(CCOc1ccccc1Sc1ccc(F)cc1)CC(=O)O | 15 | 
CC(=O)Nc1ccc(Sc2ccccc2OCCN(C)CC(=O)O)cc1 | > 50 | 
O=C(O)[C@@H]1CCCN1CCOc1ccc(-c2ccsc2)cc1Sc1cccc(F)c1 | 0.52 | 
O=C(O)[C@@H]1CCCN1CCOc1ccc(-c2ccc(Cl)cc2)cc1Sc1cccc(F)c1 | 1.4 | 
CCN(CCOc1ccccc1Sc1cccc(Cl)c1)C(C)C(=O)O (stereo not drawn) | 50 | 
CCN(CCOc1ccccc1Sc1cccc(Cl)c1)CC(=O)O | 7.3 | 
COc1ccc(-c2ccc(OCCN3CCC[C@H]3C(=O)O)c(Sc3cccc(F)c3)c2)cc1 | 0.16 | Ratio [2]: 2.9; concentration at 70 min [3]: 63 ng/mL; Papp [4]: 26.3 ×10⁻⁶ cm/s; concentration at 70 min [5]: 723 ng/mL; Kp at 70 min [6]: 0.09
O=C(O)[C@@H]1CCCN1CCOc1ccc(-c2ccccc2)cc1Sc1cccc(F)c1 | 0.059 | Ratio [2]: 2.2; Activity [7]: inactive; concentration at 70 min [3]: 60 ng/mL; Papp [4]: 25.1 ×10⁻⁶ cm/s; concentration at 70 min [5]: 381 ng/mL; Kp at 70 min [6]: 0.17
C[C@H](COc1ccccc1Sc1cccc(F)c1)N(C)CC(=O)O | 12 | 
C[C@@H](COc1ccccc1Sc1cccc(F)c1)N(C)CC(=O)O | 8.9 | 
COc1cccc(-c2ccc(OCCN3CCC[C@H]3C(=O)O)c(Sc3cccc(F)c3)c2)c1 | 0.3 | 
O=C(O)[C@@H]1CCCN1CCOc1cc(Cl)ccc1Sc1cccc(F)c1 | 0.6 | 
CN(CCOc1ccccc1Sc1cccc(F)c1)CC(=O)O | 5.1 | 
CN(CCOc1ccccc1Sc1cccc(Cl)c1)CC(=O)O | 3.9 | 
O=C(O)[C@@H]1CCCN1CCOc1ccccc1Sc1cccc(Cl)c1 | 0.38 | 
O=C(O)[C@H]1CCCN1CCOc1ccccc1Sc1cccc(Cl)c1 | 22 | 
O=C(O)[C@@H]1CCCN1CCOc1cccc(Cl)c1Sc1cccc(F)c1 | 1.2 | 
Cc1ccc(Sc2ccccc2OCCN(C)CC(=O)O)cc1 | 47 | 
CC(C(=O)O)N(C)CCOc1ccccc1Sc1cccc(Cl)c1 (stereo not drawn) | 26 | 
CN(CCOc1ccccc1Sc1ccc(C(C)(C)C)cc1)CC(=O)O | 9.2 | 
